Screening results from PubChem.
WT yeast gro inh – growth inhibition of WT strain, primary screen, mitochondrial fusion inhibitor project, WT and mutant strains, chemical genetic | mitochondrial fusion phenotypic screen | AID 1362, 2008 | inhibition, % at 10 µM | 190,000 compounds, 2.1% hits; in the data active means inhibition above about 58%; tested in S. cerevisiae
PMI act – activators of human PMI, primary screen, biochemical, fluorescence intensity, near-Km mannose 6-phosphate. Mannose-6-phosphate isomerase (Homo sapiens), P34949. purified human PMI, coupled resazurin fluorescence, 20 min; active compounds read high; 1 = vehicle control, 0 substrate-free wells. activation factor at 20 µM. 190,000 compounds, 0.005% hits. AID 1214, 2008;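 active means activation factor of 2 or more at 20 µM, relative to plate controls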
Target sequence (P34949 whole entry, looked up): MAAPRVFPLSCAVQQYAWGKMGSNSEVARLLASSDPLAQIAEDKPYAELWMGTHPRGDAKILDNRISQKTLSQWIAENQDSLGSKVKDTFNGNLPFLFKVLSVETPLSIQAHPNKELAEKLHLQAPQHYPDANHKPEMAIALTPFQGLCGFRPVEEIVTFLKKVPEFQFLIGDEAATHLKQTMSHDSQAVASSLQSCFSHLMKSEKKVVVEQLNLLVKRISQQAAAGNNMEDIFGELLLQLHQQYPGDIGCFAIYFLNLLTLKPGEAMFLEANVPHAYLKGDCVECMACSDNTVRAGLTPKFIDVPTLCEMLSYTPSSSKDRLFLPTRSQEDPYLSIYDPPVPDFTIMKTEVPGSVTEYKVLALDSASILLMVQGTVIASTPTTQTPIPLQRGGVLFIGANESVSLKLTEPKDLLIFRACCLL
Diaphorase act – compounds boosting diaphorase resazurin reduction – biochemical, uHTS, resorufin fluorescence, counter-screen for diaphorase-coupled primary assays, primary screen | Diaphorase/resazurin coupled assay, 16 min; active compounds read high; 1 = vehicle wells, 0 = NADH-free wells | activation factor at 20 µM | 190,000 compounds, 0.005% hits | AID 1229, 2008;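 active means diaphorase activity raised at least twofold by the compound at 20 µM; inactive means activation factor below 2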
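Assay system: bacterial diaphorase enzyme (C. kluyveri) / Input: enzyme 0.07 U/mL final / Medium: 50 mM HEPES pH 7.4 with 4.542 mM MgCl2, 0.005% Tween 20 / Doses: single compound dose of 20 µM, 1% DMSO final / Incubation: 16 min enzyme reaction, ambient temperature / Signal: fluorescence, excitation 544 nm and emission 590 nm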
L major viab – Leishmania major promastigote growth inhibition, primary screen; Leishmania major promastigotes, resazurin fluorescence viability; AID 1063, 2008; 200,000 compounds, 9% hits; inhibition, % at 10 µM; in the data active means inhibition above about 50%;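 further: promastigotes grown with compound for 44 hours at 28 °C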
PMI act hi M6P – human PMI activators, high substrate, primary screen, biochemical, fluorescence intensity, near-saturating mannose 6-phosphate; activation factor at 20 µM; coupled PMI enzyme assay, resazurin fluorescence, 20 min; active compounds read high; 1 = untreated enzyme, 0 = substrate-free blank; 190,000 compounds, 0.34% hits; Mannose-6-phosphate isomerase (Homo sapiens), P34949; AID 1216, 2008;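 active means activation factor of 2 or more at 20 µM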
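test system = human PMI in coupled enzyme assay | medium = HEPES-buffered pH 7.4 with magnesium and detergent | also added = 1.0 mM mannose-6-phosphate substrate with 0.22 mM NADP+ | compound = 20 µM single dose | times = 20 min incubation at room temperature | measured by = resorufin fluorescence (Ex 544/Em 590 nm) from resazurin via diaphorase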
* hit, by the source's call. Only some compounds are listed: those with a hit (about 10% of all), similar ones and a draw of the others.

SMILES	WT yeast gro inh	PMI act	Diaphorase act	L major viab	PMI act hi M6P
CC1=NN(c2ccc(N)cc2)C(=O)C1	-3.0	1.6	0.8	-3.2	2*
COc1ccc(-c2nc(CN3CCCCC3c3nccn3C)c(C)o2)c(C)c1C (centres undefined)	74.8*	0.9	1	96.5*	1
COc1ccccc1-c1nnc(Nc2nc3c(OC)cccc3s2)o1	8.1	0.9	0.9	97.9*	0.9
CCOC(=O)C1(Cc2ccccc2C(F)(F)F)CCN(C2CCCC2)CC1	2.9	1	1	79.8*	1
CC(C)(C)c1ccc(OCCNC(=S)Nc2ccccc2)cc1	81.8*	1	1.1	14.5	1
Cc1cc(F)ccc1N1CCC(N2CCN(CCC(C)C)C(CCO)C2)CC1 (centres undefined)	19.6	0.9	0.9	94.9*	1
O=C(NCCCN1CCCC1)c1cc2c(Cl)nc3ccccc3c2s1	14.8	1.1	1.1	90.4*	1
Cc1nn(C)cc1CN1CCCC(C(=O)c2ccc(-c3ccccc3)cc2)C1 (centres undefined)	12.6	0.8	0.9	89.8*	0.9
CCSC1=C(C#N)C2(CCCC2)C(C#N)=C(N)N1	-24.4	1	0.8	6.6	0.9
Cc1c(Br)cc(C(=O)NCCCN2CCOCC2)c(C)c1C	0.0	1	1	61.1*	1
c1ccc(-c2ccccc2OCCOCCN2CCCCC2)cc1	3.6	1	1	72.0*	1.1
CCC(=O)NC(c1cccc([N+](=O)[O-])c1)c1c(OC(C)=O)ccc2ccccc12 (centres undefined)	-1.8	1	0.8	79.9*	1
Cc1ccc(S(=O)(=O)N/N=C\c2ccc([N+](=O)[O-])o2)cc1	-6.5	1.5	0.8	87.2*	2.1*
Cc1c(NC(=S)NC(NC(=O)C(C)(C)C)C(Cl)(Cl)Cl)c(=O)n(-c2ccccc2)n1C (centres undefined)	0.4	1	1.1	-2.8	1
CCCc1cc(=O)[nH]c(SCC(=O)N2CCN(S(=O)(=O)c3ccc(Cl)cc3)CC2)n1	-23.3	1.2	0.8	66.6*	1
O=C(Cc1ccccc1)N1CCN=C1SCc1ccc([N+](=O)[O-])cc1	0.1	0.9	0.8	92.7*	0.9
O=C(NCc1ccc(F)cc1)Nc1cccc(Cl)c1	9.4	1	0.9	1.7	1
CCOCCCNC(=O)C(NC(=O)Cc1cccs1)c1ccc(OC)cc1 (centres undefined)	13.2	1.1	1.1	-5.3	1.1
CCc1nnc(N/N=C/c2ccc(N3CCC(C)CC3)c([N+](=O)[O-])c2)n1N	-3.8	1.1	0.9	72.9*	0.8
COc1ccc(OCCCC(=O)Nc2cccc([N+](=O)[O-])c2C)cc1	-14.7	0.9	0.9	-4.4	0.9
COc1ccc(-n2cc(CNC3CCN(C)CC3)c(-c3cccc(F)c3)n2)cc1	59.0*	1.1	1.6	100.5*	1.1
Cc1ccc(Nc2nc(-c3c(C)nc4ncccn34)cs2)cc1	-3.8	0.7	0.9	60.2*	0.8
Cc1nc(C/C(=N\Nc2ccccc2)c2ccc(O)cc2O)cs1	11.6	1.4	0.7	11.5	2.1*
COc1ccc(/C=N/NC(=O)c2cc(C34CC5CC(CC(C5)C3)C4)[nH]n2)cc1OC	52.2	0.9	0.8	26.7	1
CCOc1ccc2c(c1)c(N=O)c(O)n2C	-21.7	0.8	0.9	-4.0	1
SMILES	WT yeast gro inh	PMI act	Diaphorase act	L major viab	PMI act hi M6P
COc1ccc2nc(NC(=O)C3CCN(S(=O)(=O)c4cccs4)CC3)sc2c1	21.7	0.8	0.7	43.4	0.8
O=C(Nc1cccc(F)c1)N1CCCC(CNS(=O)(=O)Cc2ccccc2)C1 (centres undefined)	-10.7	0.8	0.8	91.8*	0.9
O=[N+]([O-])c1ccc(O)c(N=Cc2sc3ccccc3c2O)c1	18.5	0.9	0.9	5.2	0.7
CC(=O)Nc1ccc(SCC(=O)N(C)C2CCS(=O)(=O)C2)cc1 (centres undefined)	-18.8	0.9	0.8	-5.8	0.9
O=c1[nH][nH]c(-c2ccccc2)c1C=Nc1ccc(OC(F)(F)F)cc1	-16.2	1	0.9	-0.2	0.9
CCOc1ccc2c(c1)C(c1ccc(C)cc1)=NNC(c1ccc(OC)cc1)=N2	51.4	0.9	0.8	36.2	0.9
CC1(C)Cc2nc(NC3CCCCC3)c(C#N)cc2CO1	-1.6	1	1.2	11.7	1.1
CCN(CC)C(=S)Sc1c(-c2ccccc2)c2cc(Cl)ccc2[nH]c1=O	24.6	0.9	0.8	4.9	1
N#CC1=C(N)NC(SCC(=O)Nc2ccc(Br)cc2)=C(C#N)C12CCCCC2	19.6	1	0.8	83.8*	1
Cc1cc(C)n(CCO)c(=O)n1	-52.0	1.1	1	4.6	1.2
O=C(CC(=O)c1cc(Cl)ccc1O)c1ccccc1	62.4	0.4	0.9	99.5*	1
COc1cccc(C2c3c(-c4cc(Cl)c(C)cc4O)n[nH]c3C(=O)N2Cc2cccnc2)c1 (centres undefined)	-4.3	1	0.9	2.2	1.1
Cc1ccc(S(=O)(=O)N2CCN(C(=O)CC3CCCC3)CC2)cc1	18.9	0.9	0.8	2.7	0.8
Cc1cc(-n2c(C)cc(C(=O)CN3C(=O)NC4(CCCCC4C)C3=O)c2C)no1 (centres undefined)	-9.6	1.1	1.1	79.2*	1.1
NC(=O)c1nnn(-c2nonc2N)c1-c1ccc([N+](=O)[O-])cc1	-14.6	0.9	0.9	-6.8	1
Cc1cc(F)ccc1N1CCC(N2CCN(C(C)C)C(CCO)C2)CC1 (centres undefined)	7.5	0.8	0.8	98.2*	0.9
CCCn1nnc(NC(=O)Cc2ccccc2)n1	-2.5	1	1	-2.4	1.1
N#CC(c1ccccc1)(c1ncc(C(F)(F)F)cc1Cl)N1CCOCC1 (centres undefined)	13.4	1	0.9	-1.2	1
CCNC(=S)NNC(=O)c1cc(-c2ccc(OCC)cc2)nc2ccccc12	65.9*	1.1	0.8	29.8	1
O=S(=O)(c1ccc(-c2csc(-c3cccnc3)n2)cc1)N1CCCC1	-0.8	1	0.9	14.7	1
O=C(COC(=O)c1c2c(nc3ccccc13)/C(=C/c1ccco1)CC2)NC1CCCC1	19.8	1.4	0.8	89.1*	1.6
CCN1CCN(S(=O)(=O)c2ccc(Cl)c(C(=O)NC(C)(C)C)c2)CC1	-9.4	1	0.9	-3.2	1
Nc1[nH]n(-c2ccccc2)c(=O)c1N=Nc1ccc2c(c1)OCCO2	4.9	0.9	0.7	41.5	0.8
N#CC1=C(N)NC(SCC(=O)c2ccccc2)=C(C#N)C12CCCC2	-10.5	1	0.9	18.6	0.9
CSc1ccc2c(c1)N(CCC1CCCCN1C)c1ccccc1S2 (centres undefined)	85.2	1.1	0.9	99.2*	1
Cn1c(N/N=C/c2ccccc2)nc2sc3c(c2c1=O)CCC3	61.7*	0.9	0.6	-0.2	0.9
